The values below come from ChEMBL document CHEMBL4513216, “Probing the Open Global Health Chemical Diversity Library for Multistage-Active Starting Points for Next-Generation Antimalarials” (ACS Infect Dis, 2020).

The nature of this data set: Toxicity liver stage against HepG2, at 10uM. Format: cell-based. Details: test concentration 10 uM, cell line HepG2-A16-CD81EGFP. The note with it: human, HepG2-A16-CD81EGFP cells; read-out: INHIBITION
Summed up:
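Uninfected HepG2-A16-CD81EGFP cells, 3 × 10^3 per well, 1536-well, plated on prespotted compound at 10 μM final, parasite-free screening media added to match infected plates; puromycin 10 μM positive, DMSO 0.5% negative; run in parallel with 48 h PbLuc assay at 37 °C, 5% CO2; viability by CellTiter-Glo luminescence, normalized to controls.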
For `CN1CC(c2ccccc2)C2(CCN(C(=O)c3ccc[nH]3)CC2)C1=O` (centres undefined), the cytotoxicity at 10 µM worked out at 9.25%.
In the case of `CNC(=O)N1CCC2(COCc3c(C)nc(NCc4ccco4)nc32)C1` (centres undefined), the cytotoxicity at 10 µM was 11.2%.
As to `COCC1CN(Cc2ccoc2)Cc2cn(CC3CCOCC3)nc21` (centres undefined), the cytotoxicity at 10 µM worked out at 11.6%.
Take `Cc1cccc(CSc2ncc(Cl)c(C(=O)O)n2)c1`: the cytotoxicity at 10 µM stood at 3.86%.
For the compound `O=C(NCC1(CO)CC1)c1cccc2ccccc12`, the cytotoxicity at 10 µM was -12.5%.
As for `CC(C)(C)c1cc(C(=O)N2CCOC(c3cnccn3)C2)[nH]n1` (centres undefined), the cytotoxicity at 10 µM was determined as 2.02%.
Regarding `CC(NC(N)=O)C(=O)N(C)Cc1cccc(C(F)(F)F)c1` (centres undefined), the cytotoxicity at 10 µM was -5.14%.
Turning to `O=C(Nc1cc(C(F)(F)F)c[nH]c1=O)C1CCNCC1`, the cytotoxicity at 10 µM was found to be 6.01%.
For the compound `O=C(COC1CCCCC1)N1CCN(C(=O)Cc2ccccn2)CC1`, the cytotoxicity at 10 µM was -1.3%.
`Cc1ncc(CNc2ccc(C(=O)NCc3ccco3)cc2C)s1`: the cytotoxicity at 10 µM is -10.5%.
Consider `CCC(C)(NCC(=O)Nc1nc(C)cs1)c1nc(C)cs1` (centres undefined), for which the cytotoxicity at 10 µM worked out at 16.4%.
The same measure for `Cc1cnc(C(=O)N(CCN(C)C)Cc2ccc(Cl)cc2)cn1`: 1.58%; for `CCOc1cc(C)nc(N2CCN(Cc3nccn3C)CC2)n1`: -4.04%.
The same measure for `CN1CCC2(CCN(C(=O)c3cccnc3)C2)C1` (centres undefined): -101%; for `CCNC(=O)C1CCN(Cc2ccc(C(=O)Nc3cnns3)cc2)C1` (centres undefined): 9.2%; for `O=C1NCCc2c1sc1ccc(C(=O)N3CC[C@H](CO)[C@H](O)C3)cc21`: -1.7%.
For `O[C@@]1(CNCCOc2ccccc2)CCCN2CCCC[C@@H]21`, the cytotoxicity at 10 µM is -2.96%.
For the compound `CN(Cc1ccsc1)Cc1nc(-c2cnccn2)no1`, the cytotoxicity at 10 µM is -0.164%.
Regarding `CC(Cn1cncn1)NCc1ccc2nonc2c1` (centres undefined), the cytotoxicity at 10 µM was 3.05%.
As for `Cn1ccnc1-c1nccn1C[C@@H]1CCCN2CCCC[C@H]12`, the cytotoxicity at 10 µM came out at 2.68%.
`CCc1cc(CN(C)C(=O)c2nnc(CN(C)C)o2)on1`: the cytotoxicity at 10 µM stood at 1.77%.
With `O=C1N(C2CCOCC2)CCCC12CCN(c1ncccc1Cl)C2` (centres undefined), the cytotoxicity at 10 µM was -129%.
In the case of `Cc1nc(N2CCOc3ccc(CO)cc3C2)c2nc(C)oc2n1`, the cytotoxicity at 10 µM came to 7.91%.
On to `COC(=O)NCC(=O)N1CCCCC1c1nc2cc(F)ccc2[nH]1` (centres undefined), for which the cytotoxicity at 10 µM was -1.41%.
With `CSCC(=O)N1CCc2c(cnc(C)c2-c2noc(-c3cc[nH]n3)n2)C1`, the cytotoxicity at 10 µM is 1.87%.
`CC(Cn1cncn1)NC1CCN(Cc2cccc(O)c2)CC1` (centres undefined): the cytotoxicity at 10 µM was 2.64%.
The same measure for `COc1cccc([C@@H]2CN(C(=O)c3ccc(C)cc3O)C[C@H]2C(=O)O)c1`: 6.49%; for `Cc1ccc(N2CCCC(NCc3nnc(-c4ccco4)o3)C2)nn1` (centres undefined): -9.07%; for `Cc1cc(CN2CCCC2c2c(C)nn(C)c2Cl)no1` (centres undefined): -6.98%.
On to `Cc1cnn(CC2CCCN2C(=O)c2cc(C)no2)c1` (centres undefined), for which the cytotoxicity at 10 µM was -0.194%.
Take `CCc1ncc2c(n1)CN(CC(=O)NCCOc1ccccc1)CC2`: the cytotoxicity at 10 µM was -2.11%.
The same measure for `COC(=O)c1ccc(N2CCN(CCC(=O)NC(N)=O)C(C)C2)cc1` (centres undefined): -6.39%.
On to `CCOc1cc(C(=O)N2CCCC(c3noc(C)n3)C2)ccn1` (centres undefined), for which the cytotoxicity at 10 µM was -4.49%.
Take `O=C(NCC1CC[C@@H]2[C@@H]1OCCN2Cc1cccs1)c1ccco1` (some centres undefined): the cytotoxicity at 10 µM is 3.23%.
With `Cc1cnc(N2CCC3(CC2)COCCN(C(C)C)C3)nc1`, the cytotoxicity at 10 µM was -121%.
To `O=C(C1CCCO1)N1CCC2(CC1)COCCN(Cc1cccnc1)C2` (centres undefined) belongs -108%; to `Cc1ccc(CN2CCC3(CC(=O)N(c4cccc(F)c4)C3)C2)o1` (centres undefined), -140%; to `CC(=O)N1CCO[C@@H]2CN(C(=O)NCc3cccnc3)CC[C@@H]2C1`, 7.34%.
The same measure for `O=C(c1cnccn1)N1CCC(F)(F)C2(CCN(c3ccccn3)C2)C1` (centres undefined): 11.9%.
